Test results reported in PubChem BioAssay AID552 (SRMLSC, 2006).
The campaign covered roughly 20,000 compounds. About 10 (0.05%) were called active. Cut-off read from the data, not from the text of the source: active = inhibition above about 40%; inactive = the rest. Only a selection was taken, and actives are over-represented in it overall.

Experiment: antibacterial activity on E. coli BW25113 – strain BW25113 wild type, absorbance readout, primary screen (AID 552);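 note: bacteria exposed to compound for 20 hours at 37 °C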
Details: E. coli BW25113 growth inhibition, OD600; at 10 µM; stronger effect = higher value
How it was run: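 Material: bacterial strain in a whole-cell growth screen; Amount: inoculum from a 1:1000 dilution of a 1.5 h subculture; Buffer or medium: LB plus kanamycin 50 µg/mL; Dosing: one dose, 10 µM final; Times: compound exposure of 20 h at 37 °C; Measured by: absorbance at 615 nm as a measure of bacterial growth.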

inhibition, inactive:
Cc1cc(C)nc(NC(=O)C(C)N2C(=O)c3ccccc3C2=O)n1 (configuration not stated) -17.9%, Nc1nc(SCCOc2ccccc2)n[nH]1 6.28%, Cc1nnc2sc(-c3ccco3)nn12 -19.1%, O=C1C2(c3ccccc3)CN(CCCO)CC1(c1ccccc1)CN(CCCO)C2 -16.6%, CCN(Cc1nc2ccccc2c(=O)[nH]1)Cc1cc(=O)oc2cc(C)c(C)cc12 -2.52%, COc1cc(NS(=O)(=O)c2ccccc2)ccc1-n1nc(C)cc1C -15.6%, CCC(Oc1ccccc1)C(=O)NCc1cccnc1 (configuration not stated) -21.9%, O=C(Nc1nn(Cc2ccccc2F)cc1Br)c1cccs1 -14.1%, O=C(CSc1nc(-c2ccco2)cc(C(F)(F)F)n1)N1CCc2ccccc2C1 -19.6%, CCOC(=O)c1cnc2sccn2c1=O -15.3%, Cc1cc(C)nc(NC2=NCC(=O)N2c2ccc(Cl)cc2)n1 1.06%, CCn1c(CNC(=O)c2ccc(OC)c(OC)c2)nnc1SCC(=O)Nc1ccccc1 -11.8%, CSc1cccc(NC(=O)CSc2ccccc2)c1 -12.8%, O=C(COc1ccccc1F)NC1CC1 -9.95%, COc1ccc(CSc2nc(N3CCOCC3)c3c(c2C#N)CC(C)(C)OC3)cc1 -19.4%, CCSc1nc2c(c(=O)[nH]1)C(c1cccnc1)C(C(=O)OC(C)C)=C(C)N2 (configuration not stated) -1.79%, CC(Nc1nc(N2CCCC2)nc2ccccc12)c1ccccc1 (configuration not stated) -5.16%, CC(=O)NCCc1ccc(S(=O)(=O)N(C)C2CCS(=O)(=O)C2)cc1 (configuration not stated) -15.7%, Cc1ccc(C(=O)NCC2CCCO2)o1 (configuration not stated) -6.23%, O=C(c1ccccc1-c1ccccc1)N1CCOCC1 -14.8%, CCOC(=O)CC1C(=O)NCCN1C(=O)COc1ccc(Br)cc1C (configuration not stated) -24.8%, CCOC(=O)COc1ccc(Cl)cc1C1NC(=O)NC(C)=C1C(C)=O (configuration not stated) -10.9%, Cc1cc(C(=O)NCCCc2ccccc2)no1 -3.97%, CC(c1nnc(SCC(=O)Nc2sccc2C#N)n1-c1ccc(Cl)cc1)N(C)C (configuration not stated) -3.98%, CCn1cc(NC(=O)Nc2ccc(OC)c(OC)c2)c(C(N)=O)n1 -17.1%, Cc1noc(C)c1C(=O)Nc1ccccn1 -22.1%, CCOC(=O)c1c(C)oc2ccc(OCC(=O)N(CC)CC)cc12 -3.67%
